Measurements: ChEMBL document CHEMBL1138395, “Adamantane sulfone and sulfonamide 11-beta-HSD1 Inhibitors” (Bioorg Med Chem Lett, 2007)

Experiments:
[1] = target: 11-beta-hydroxysteroid dehydrogenase 1 (Mus musculus, UniProt P50172); experiment: Inhibition of mouse HSD1 assessed as interconversion of cortisone to cortisol
How it was run: (§1)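 Enzyme inhibition measured as blocking the interconversion between cortisone and cortisol by mouse HSD1 (reported as Ki) or mouse HSD2 (reported as IC50); values are means of at least two experiments.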

[2] = Metabolic stability in mouse liver microsomes assessed as compound remaining after 30 mins; assay type: ADME, Microsome; settings: read-out: Stability
How it was run: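 Test compound incubated with mouse liver microsomes for 30 min; percent of parent compound remaining afterward reported.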

[3] = target: T1, 11-beta-hydroxysteroid dehydrogenase type 2 (Mus musculus, UniProt P51661); experiment: Inhibition of mouse HSD2 assessed as interconversion of cortisone to cortisol; how it was run: as §1
T1 sequence (P51661 whole entry): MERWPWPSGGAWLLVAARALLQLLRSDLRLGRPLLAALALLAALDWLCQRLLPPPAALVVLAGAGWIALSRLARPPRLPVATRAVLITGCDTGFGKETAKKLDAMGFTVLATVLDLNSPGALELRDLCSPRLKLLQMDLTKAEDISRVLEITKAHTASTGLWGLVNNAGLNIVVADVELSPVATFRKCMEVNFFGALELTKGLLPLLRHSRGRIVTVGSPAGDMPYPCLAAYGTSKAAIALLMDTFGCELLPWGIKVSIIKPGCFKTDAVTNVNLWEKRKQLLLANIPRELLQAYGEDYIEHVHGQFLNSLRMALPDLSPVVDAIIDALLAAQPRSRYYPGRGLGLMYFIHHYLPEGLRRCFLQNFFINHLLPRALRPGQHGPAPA

[4] = target: T2, 11-beta-hydroxysteroid dehydrogenase 1 (Homo sapiens, UniProt P28845); experiment: Inhibition of human HSD1 assessed as interconversion of cortisone to cortisol
[5] = target: T2, 11-beta-hydroxysteroid dehydrogenase 1; experiment: Inhibition of human HSD1 expressed in HEK cells; assay type: cell-based, HEK293
[6] = target: T3, 11-beta-hydroxysteroid dehydrogenase type 2 (Homo sapiens, UniProt P80365); experiment: Inhibition of human HSD2 assessed as interconversion of cortisone to cortisol
T3 sequence (P80365 whole entry): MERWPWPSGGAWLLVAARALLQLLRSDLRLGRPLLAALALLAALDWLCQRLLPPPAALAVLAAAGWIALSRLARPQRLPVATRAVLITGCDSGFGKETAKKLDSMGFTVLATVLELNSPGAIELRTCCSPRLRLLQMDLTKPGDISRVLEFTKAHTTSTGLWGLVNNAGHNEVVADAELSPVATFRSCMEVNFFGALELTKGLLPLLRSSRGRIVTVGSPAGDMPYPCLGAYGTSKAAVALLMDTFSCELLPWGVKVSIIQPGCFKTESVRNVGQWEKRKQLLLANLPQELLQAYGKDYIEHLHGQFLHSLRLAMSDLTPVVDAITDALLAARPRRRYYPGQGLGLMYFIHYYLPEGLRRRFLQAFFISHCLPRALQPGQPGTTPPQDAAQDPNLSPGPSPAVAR

[7] = Plasma clearance in mouse at 10 mg/kg, iv; assay type: ADME, organism-based; set-up: dose 10 mg/kg, route intravenous
[8] = tested on: Mus musculus; experiment: Ex vivo inhibition of liver 11-beta-HSD1 in DIO mouse at 30 mg/kg, po after 7 hrs; assay type: functional
How it was run: (§2)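 DIO mice dosed orally at 30 mpk; animals killed 1, 7 and 16 h after the dose and liver, fat and brain taken. Ex vivo 11-β-HSD1 activity (cortisol levels) in tissue was measured and percent inhibition expressed relative to vehicle-dosed animals; means from two animals per point.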

[9] = Volume of distribution at steady state in mouse at 10 mg/kg; assay type: ADME, organism-based; set-up: dose 10 mg/kg; settings: in vivo, read-out: Vdss
[10] = tested on: Mus musculus; experiment: Ex vivo inhibition of brain 11-beta-HSD1 in DIO mouse at 30 mg/kg, po after 7 hrs; assay type: functional; how it was run: as §2
[11] = Volume of distribution at terminal phase in mouse at 10 mg/kg; assay type: ADME, organism-based; set-up: dose 10 mg/kg; settings: in vivo, read-out: Vbeta
[12] = tested on: Mus musculus; experiment: Ex vivo inhibition of fat 11-beta-HSD1 in DIO mouse at 30 mg/kg, po after 7 hrs; assay type: functional; how it was run: as §2
[13] = tested on: Mus musculus; experiment: Ex vivo inhibition of liver 11-beta-HSD1 in DIO mouse at 30 mg/kg, po after 1 hr; assay type: functional; how it was run: as §2
[14] = tested on: Mus musculus; experiment: Ex vivo inhibition of fat 11-beta-HSD1 in DIO mouse at 30 mg/kg, po after 1 hr; assay type: functional; how it was run: as §2
[15] = AUC in mouse at 10 mg/kg, po; assay type: ADME, organism-based; set-up: dose 10 mg/kg, route oral; settings: plasma
[16] = tested on: Mus musculus; experiment: Ex vivo inhibition of fat 11-beta-HSD1 in DIO mouse at 30 mg/kg, po after 16 hrs; assay type: functional; how it was run: as §2
[17] = tested on: Mus musculus; experiment: Ex vivo inhibition of brain 11-beta-HSD1 in DIO mouse at 30 mg/kg, po after 16 hrs; assay type: functional; how it was run: as §2
[18] = Oral bioavailability in mouse at 10 mg/kg; assay type: ADME, organism-based; settings: in vivo
[19] = tested on: Mus musculus; experiment: Ex vivo inhibition of brain 11-beta-HSD1 in DIO mouse at 30 mg/kg, po after 1 hr; assay type: functional; how it was run: as §2
[20] = Half life in mouse at 10 mg/kg, iv; assay type: ADME, organism-based; set-up: dose 10 mg/kg, route intravenous; settings: in vivo
[21] = tested on: Mus musculus; experiment: Ex vivo inhibition of liver 11-beta-HSD1 in DIO mouse at 30 mg/kg, po after 16 hrs; assay type: functional; how it was run: as §2
[22] = Volume of distribution at steady state in mouse at 5 mg/kg, iv and 10 mg/kg, po; assay type: ADME, organism-based; settings: in vivo, read-out: Vdss
[23] = Oral bioavailability in mouse at 5 mg/kg, iv and 10 mg/kg, po; assay type: ADME, organism-based; settings: in vivo
[24] = AUC in mouse at 5 mg/kg, iv and 10 mg/kg, po; assay type: ADME, organism-based; settings: plasma
[25] = Plasma clearance in mouse at 5 mg/kg, iv and 10 mg/kg, po; assay type: ADME, organism-based
[26] = Half life in mouse at 5 mg/kg, iv and 10 mg/kg, po; assay type: ADME, organism-based; settings: in vivo
[27] = Volume of distribution at terminal phase in mouse at 5 mg/kg, iv and 10 mg/kg, po; assay type: ADME, organism-based; settings: in vivo, read-out: Vbeta

11-beta-hydroxysteroid dehydrogenase 1 (Mus musculus, UniProt P50172), sequence (P50172 whole entry): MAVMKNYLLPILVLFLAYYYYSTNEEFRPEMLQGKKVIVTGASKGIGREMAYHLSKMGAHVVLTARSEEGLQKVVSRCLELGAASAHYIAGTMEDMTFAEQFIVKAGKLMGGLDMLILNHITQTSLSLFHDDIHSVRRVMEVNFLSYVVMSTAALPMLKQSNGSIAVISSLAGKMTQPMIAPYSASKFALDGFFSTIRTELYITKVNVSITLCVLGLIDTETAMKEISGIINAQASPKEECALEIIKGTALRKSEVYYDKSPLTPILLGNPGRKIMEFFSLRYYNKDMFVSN
T2 sequence (P28845 whole entry): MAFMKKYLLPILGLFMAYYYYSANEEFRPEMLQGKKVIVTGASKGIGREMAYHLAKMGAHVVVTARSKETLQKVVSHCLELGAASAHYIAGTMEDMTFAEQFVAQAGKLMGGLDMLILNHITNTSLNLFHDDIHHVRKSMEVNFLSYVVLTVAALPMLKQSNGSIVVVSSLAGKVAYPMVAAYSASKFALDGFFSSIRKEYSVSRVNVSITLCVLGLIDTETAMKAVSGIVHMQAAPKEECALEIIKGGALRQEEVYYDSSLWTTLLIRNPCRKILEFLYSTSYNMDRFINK

Ki [1]	remaining at 0.5 h [2]	IC50 [3]	Ki [4]	IC50 [5]	IC50 [6]	SMILES	also measured
0.021 µM	< 1%	100 µM	–	–	–	CN(C)S(=O)(=O)[C@]12CC3CC(C1)[C@@H](NC(=O)C(C)(C)Oc1ccc(Cl)cc1)C(C3)C2	–
0.11 µM	–	–	0.17 µM	–	–	CC(=O)NS(=O)(=O)[C@]12CC3CC(C1)[C@@H](NC(=O)C(C)(C)Oc1ccc(Cl)cc1)C(C3)C2	–
0.003 µM	38%	> 100 µM	–	–	–	CC(C)(Oc1ccccc1OC(F)(F)F)C(=O)N[C@H]1C2CC3CC1C[C@](S(N)(=O)=O)(C3)C2	–
0.21 µM	–	> 100 µM	0.008 µM	0.42 µM	> 100 µM	CC(C)(C(=O)N[C@H]1C2CC3CC1C[C@](S(N)(=O)=O)(C3)C2)c1ccccc1	–
0.003 µM	61%	> 100 µM	0.006 µM	0.125 µM	> 100 µM	CC(C)(Oc1ccc(F)cc1Cl)C(=O)N[C@H]1C2CC3CC1C[C@](S(N)(=O)=O)(C3)C2	clearance [7]: 0.9 L/h/kg; inhibition in vivo at 30 mg/kg [8]: 78%; Vd [9]: 2.6 L/kg; inhibition in vivo at 30 mg/kg [10]: 48%; Vd [11]: 3.5 L/kg; inhibition in vivo at 30 mg/kg [12]: 88%; inhibition in vivo at 30 mg/kg [13]: 70%; inhibition in vivo at 30 mg/kg [14]: 62%; AUC [15]: 7 µg·h/mL; inhibition in vivo at 30 mg/kg [16]: 93%; inhibition in vivo at 30 mg/kg [17]: 73%; bioavailability [18]: 61%; inhibition in vivo at 30 mg/kg [19]: 29%; half-life [20]: 2.8 h; inhibition in vivo at 30 mg/kg [21]: 82%
0.002 µM	55%	> 100 µM	0.003 µM	0.19 µM	9 µM	CC(C)(Oc1c(Cl)cc(F)cc1Cl)C(=O)N[C@H]1C2CC3CC1C[C@](S(N)(=O)=O)(C3)C2	–
–	< 1%	> 100 µM	–	–	–	CNS(=O)(=O)[C@]12CC3CC(C1)[C@@H](NC(=O)C(C)(C)Oc1ccc(Cl)cc1)C(C3)C2	–
–	96%	> 100 µM	–	–	–	CC(C)(Oc1ccc(Cl)cc1)C(=O)N[C@H]1C2CC3CC1C[C@](S(N)(=O)=O)(C3)C2	Vd [22]: 2.1 L/kg; bioavailability [23]: 150%; AUC [24]: 18.3 µg·h/mL; clearance [25]: 0.8 L/h/kg; half-life [26]: 1.8 h; Vd [27]: 2.1 L/kg
0.003 µM	–	> 100 µM	0.007 µM	0.12 µM	> 100 µM	CC(C)(Oc1ccccc1C(F)(F)F)C(=O)N[C@H]1C2CC3CC1C[C@](S(C)(=O)=O)(C3)C2	–
0.002 µM	–	> 100 µM	0.005 µM	0.12 µM	5.4 µM	CC(C)(Oc1ccccc1Cl)C(=O)N[C@H]1C2CC3CC1C[C@](S(C)(=O)=O)(C3)C2	–
0.006 µM	–	> 100 µM	0.004 µM	0.32 µM	6.3 µM	CC(C)(Oc1cccc(Cl)c1)C(=O)N[C@H]1C2CC3CC1C[C@](S(N)(=O)=O)(C3)C2	–
